Screens from PubChem.
bCat KO growth: beta-catenin-lacking colon tumor cell growth suppression | HCT116 beta-catenin knockout viability, CellTiter-Glo, 60 h; stronger effect = lower value | viability, % at 10 µM | hit rate 1.5% among 140,000;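 active means viability at or under a set limit, the compound median less 4 SD, cut at about 6% in these data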;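 further: 0% = Hyamine 1622 control at 20 µM and 100% = untreated cell control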
PTEN del growth: PTEN-deleted cell growth suppression; HCT116 PTEN-null viability, CellTiter-Glo, 60 h; stronger effect = lower value; viability, % at 10 µM; hit rate 1.2% among 140,000; AID 827;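 active means viability at or below a set limit, 4 SD under the median of all tested compounds, cut at about 3.7% in these data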;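 further: PTEN knockout HCT116 line with beta catenin targeted HCT116 as companion control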
HUVEC inhibit: blocks proliferation of human endothelial cells | HUVEC proliferation, CellTiter-Glo luminescence, 72 h; stronger effect = lower value | viability, % at 10 µM (by protocol) | hit rate 1.1% among 86,000 | AID 648;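 active means viability at or below 30%; inactive means viability above 30%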;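 further: 100% = median luminescence of DMSO-only cell control wells on each plate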
H69AR inhibit: blocks growth of human H69AR lung tumor cells; H69AR lung tumor viability, ATP luminescence, 72 h; stronger effect = lower value; viability, % at 10 µM; hit rate 6% among 85,000; AID 598;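 active means viability at or below 40%; inactive means viability above 40%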;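 further: multidrug resistant small cell line overexpressing MRP-1 efflux transporter; 100% = mean luminescence of untreated control wells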
Lung fibro prol: blocks proliferation of human lung fibroblasts; LL 47 human lung fibroblast viability, ATP luminescence; stronger effect = lower value; viability, % at 10 µM; hit rate 1.1% among 85,000;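 active means viability at or below 50% in the single dose screen; inactive means viability above 50%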;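 further: compound exposure lasted 72 h before the ATP readout; 100% = median luminescence of untreated cell-only wells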
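Material: Human LL 47 lung fibroblast cells | Input: 1,150 cells/well | Buffer or medium: IMEM plus 15% FBS | Compound dosing: 0.1% DMSO in all compound wells | Times: Overnight cell rest, 72 h compound treatment at 37 °C | Signal: CellTiter-Glo luminescence measuring cellular ATP | Measure: % viability versus median cells-only luminescence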
The depositor's hits bear a star; x = no result shown. This is one part of a sample in which hits are shown more often than they occur.

SMILES | bCat KO growth | PTEN del growth | HUVEC inhibit | H69AR inhibit | Lung fibro prol
O=S1(=O)N=C2CCCN2C(c2ccc(F)cc2)N1 (centres undefined) | 89 | 95 | 103 | 101 | 102
COc1cc(OC)c2c(c1)C(=O)OC2 | 91 | 97 | x | x | x
CCOc1cc(-c2c(C#N)c(N)nc3c2CCCC3)ccc1O | 91 | 101 | 102 | 70 | 104
Cc1nc2cc(-c3ccccc3)nn2c(C)c1CCC(=O)NC(C)c1ccc2c(c1)OCCO2 (centres undefined) | 92 | 87 | x | x | x
CC(C)Cc1ccc(/C=C/C(=O)NC2CC2)cc1 | 95 | 97 | x | x | x
COCCOC(=O)c1c(C)nc(SCC(=O)Nc2cccc3ccccc23)c(C#N)c1-c1ccco1 | 61 | 68 | 56 | 11* | 92
COc1cc(C)nc(NCc2ccccc2)n1 | 97 | 100 | 99 | 92 | 91
Cc1ccc(S(=O)(=O)NCCC(=O)Nc2ccc(C)cc2C(=O)c2ccccc2)cc1 | 77 | 80 | x | x | x
O=C(NCC(c1cccs1)N1CCOCC1)c1ccc(Cl)s1 (centres undefined) | 16 | 21 | 82 | 18* | 64
COC(=O)c1sccc1N/N=C/c1cccc(Oc2ccccc2)c1 | 46 | 44 | x | x | x
CCCCC(=O)O[C@H]1CC[C@H]2[C@@H]3CCc4cc(O)ccc4[C@H]3CC[C@]12C | 53 | 63 | 8.9* | 1.1* | 85
CCOC(=O)Cn1c2ccccc2c2nc3ccccc3nc21 | 21 | 44 | 107 | 6.1* | 96
COCc1c(C(=O)OCc2nc(N)nc(Nc3ccccc3C)n2)oc2ccccc12 | 80 | 77 | x | x | x
CCOC(=O)c1[nH]c(C)c(C(=O)OC(C)C(=O)Nc2ncc(Cl)cc2Cl)c1C (centres undefined) | 52 | 42 | 79 | 26* | 96
Cc1ccc(-c2nnc(SCC(=O)NNC(=O)COc3cccc4ccccc34)n2C)cc1 | 81 | 105 | x | x | x
Nc1nnc(SCc2ccc(Cl)cc2)s1 | 0.8* | 0.8* | 98 | 100 | 107
CCOC(=O)N/N=C(\C)c1ccc(C)c([N+](=O)[O-])c1 | 95 | 98 | x | x | x
CCN1CCc2nc(NC(=O)c3ccccc3)sc2C1 | 94 | 96 | x | x | x
Cc1ccc2c(c1)-c1c(ssc1=S)C(C)(C)N2C(=O)CSc1nncn1C | 67 | 63 | 89 | 79 | 92
O=C(NN=C1CCCCCCCCCCC1)c1cccc(S(=O)(=O)N2CCOCC2)c1 | 94 | 95 | x | x | x
Cc1cc(N/N=C/c2ccc(O)c(C)c2O)nc(-c2ccccc2O)n1 | 1.7* | 1.8* | x | x | x
Brc1ccc(-n2cc(-c3ccccc3)c3c(NN4CCOCC4)ncnc32)cc1 | 68 | 61 | x | x | x
Cc1ccc(OC2=NS(=O)(=O)c3ccccc32)cc1 | 103 | 103 | 80 | 31* | 102
O=[N+]([O-])c1cc(-c2ncccn2)c([N+](=O)[O-])s1 | 2.2* | 7 | x | x | x
O=C(Nc1cc(C(F)(F)F)ccc1-n1cnc2ccccc21)c1ccccc1 | 84 | 78 | x | x | x
SMILES | bCat KO growth | PTEN del growth | HUVEC inhibit | H69AR inhibit | Lung fibro prol
Cc1nc2c(sc3nc4c(cc32)COC(C)(C)C4)c(=O)n1CC(=O)NCc1ccco1 | 7 | 11 | 49 | 24* | 55
O=C1c2[nH]nc(-c3ccccc3O)c2C(c2ccccc2)N1Cc1ccco1 (centres undefined) | 81 | 76 | 91 | x | 91
COC(=O)CC1Oc2ccc(C)cc2NC1=O (centres undefined) | 87 | 87 | 103 | 92 | 104
COc1ccccc1N1C(=O)C2ON(c3ccccc3)C(c3ccc(N(C)C)cc3)C2C1=O (centres undefined) | 99 | 94 | 81 | 11* | 107
COC(=O)c1sc2ccccc2c1NC(=O)c1ccc(S(=O)(=O)N2CC(C)CC(C)C2)cc1 (centres undefined) | 75 | 82 | x | x | x
O=C1C2=C(NC(=S)NC2c2ccc(Cl)cc2)NC(c2ccc(Cl)cc2)N1c1ccc(Cl)cc1 (centres undefined) | 13 | 22 | 7.6* | 0.1* | 98
CCC(C)n1c(=O)c(C(=O)Nc2ccccc2S(N)(=O)=O)c(O)c2ccccc21 (centres undefined) | 9 | 5 | 69 | 27* | 102
CCOC(=O)c1cc2oc(C(c3nnnn3C3CCCCC3)N3CCOCC3)cc2[nH]1 (centres undefined) | 38 | 34 | 75 | 9.8* | 94
COc1ccc(/C=C2\CN(Cc3ccccc3)C/C(=C\c3ccc(OC)cc3)C2=O)cc1 | 1.7* | 1.6* | x | x | x
CCCCC[n+]1ccn(C2=C([O-])c3ccccc3C(=O)/C2=N\S(=O)(=O)c2ccccc2)c1 | 3.3* | 5 | 11* | 25* | 76
CCOc1cc(N2CCOCC2)c(OCC)cc1NC(=O)CCS(=O)(=O)c1ccc(Cl)cc1 | 90 | 100 | 98 | 77 | 94
CC1=CC(=O)C=C(C)C1=NOS(=O)(=O)c1ccccc1 | 1.6* | 2.7* | 1.1* | 0.7* | 1.4*
Cc1cc2c(=O)n(Cc3ccco3)c(SCC(=O)N3CCCc4ccccc43)nc2s1 | 60 | 57 | 78 | 62 | 89
CN(C)C(=O)C(CCN1CCC(O)(c2ccc(Cl)cc2)CC1)(c1ccccc1)c1ccccc1 | 16 | 15 | x | x | x
CC(C)C(=O)NC(c1ccco1)c1ccc2cccnc2c1O (centres undefined) | 3.5* | 2.0* | 2.1* | 1.9* | 14*
COc1ccc2c(c1OC)C(=O)N1c3ccccc3C(=O)N(c3ccc(F)cc3)C21 (centres undefined) | 61 | 75 | 88 | 12* | 93
CCN(CC)C(=S)Nc1ccc([N+](=O)[O-])cc1 | 93 | 101 | x | x | x
Cc1ccc(Cn2nc(C)c(NC(=O)c3cc(-c4ccc5c(c4)OCO5)on3)c2C)cc1 | 89 | 83 | 34 | 7.4* | 93
COc1cc2[nH]c3c(N4CCN(c5ccc(Cl)cc5)CC4)ncnc3c2cc1OC | 59 | 68 | 50 | 6.9* | 77
CC(C)(C)C(=O)NC(=S)NNC(=O)c1sc2ccccc2c1Cl | 3.0* | 5 | x | x | x
COCC(=O)Nc1cc(Cl)c(OC)cc1OC | 97 | 102 | x | x | x
COc1ccc(C(c2sc3ncnn3c2O)N2CC(C)OC(C)C2)cc1OC (centres undefined) | 96 | 99 | 29* | 97 | 88
COc1cc(C(=O)N2CCN(c3cc(Cl)ccc3Cl)CC2)cc(OC)c1OC | 11 | 13 | 43 | 33* | 53
O=C(c1cccc(Cl)c1)c1nn(-c2ccccc2)c(=O)cc1C(F)(F)F | 2.5* | 1.1* | x | x | x
O=C(NCc1ccccn1)[C@H]1C[C@@H]1[C@H](NP(=O)(c1ccccc1)c1ccccc1)c1ccccc1 | 0.8* | 0.6* | x | x | x
CCc1c(C)nc2cc(-c3ccc(OC)c(OC)c3)nn2c1N1CCC(C)CC1 | 75 | 76 | 105 | 70 | 102
COc1ccc(N2C(=O)NC3CC2(C)Oc2ccc(Cl)cc23)cc1OC (centres undefined) | 77 | 72 | 96 | 26* | 91
CC1(C)CC(=O)c2cc(C(=O)O)c(=O)n(-c3ccccc3)c2C1 | 106 | 110 | 101 | 102 | 102
